{"source": "ChEMBL document CHEMBL3813641", "about": "“Prediction and verification of novel peptide targets of protein tyrosine phosphatase 1B” (Bioorg Med Chem, 2016)", "key": {"[1]": {"substrate": "CC(C)C[C@@H](N)C(=O)NCC(=O)N[C@@H](CO)C(=O)N[C@@H](CCCNC(=N)N)C(=O)N[C@@H](C)C(=O)N1CCC[C@@H]1C(=O)N[C@H](Cc1ccc(O)cc1)C(=O)N1CCC[C@H]1C(=O)N[C@@H](Cc1cnc[nH]1)C(=O)N[C@H](Cc1ccccc1)C(=O)N[C@H](CS)C(=O)N[C@H](C)C(=O)O", "experiment": "(§1) Substrate activity at recombinant human N-terminal His-tagged PTP1B (1 to 321 residues) expressed in Escherichia coli BL21(DE3) cells assessed as inorganic phosphate release after 30 mins by spectrophotometric method", "summary_of_the_method": "(§2)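 Synthetic phosphotyrosine peptides (N-acetylated, C-terminal amide, HPLC-purified) were incubated in vitro with purified PTP1B, and the released inorganic phosphate was detected with the EnzChek phosphate assay kit.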"}, "[2]": {"substrate": "CC(C)[C@H](NC(=O)[C@H](CC(=O)O)NC(=O)[C@H](CCC(=O)O)NC(=O)[C@H](CC(N)=O)NC(=O)[C@@H](N)CC(=O)O)C(=O)N1CCC[C@@H]1C(=O)N[C@@H](Cc1ccc(O)cc1)C(=O)N[C@H](C(=O)N[C@@H](Cc1ccccc1)C(=O)N[C@@H](CCCCN)C(=O)N[C@H](C(=O)N1CCC[C@H]1C(=O)O)[C@@H](C)O)[C@@H](C)O", "experiment": "as §1", "summary_of_the_method": "as §2"}, "[3]": {"substrate": "CC[C@H](C)[C@H](N)C(=O)N[C@@H](CCC(=O)O)C(=O)N[C@@H](CC(=O)O)C(=O)N1CCC[C@H]1C(=O)N1CCC[C@@H]1C(=O)N[C@@H](Cc1ccc(O)cc1)C(=O)N1CCC[C@@H]1C(=O)N[C@@H](Cc1ccc(O)cc1)C(=O)NCC(=O)N[C@@H](CC(N)=O)C(=O)N[C@@H](CC(=O)O)C(=O)N[C@@H](CO)C(=O)N[C@@H](CC(=O)O)C(=O)O", "experiment": "as §1", "summary_of_the_method": "as §2"}, "[4]": {"substrate": "CC[C@H](C)[C@H](NC(=O)[C@@H]1CCCN1C(=O)[C@H](CCC(=O)O)NC(=O)[C@H](C)NC(=O)[C@H](Cc1ccc(O)cc1)NC(=O)[C@H]1CCCN1C(=O)[C@H](CC(N)=O)NC(=O)[C@H](CC(=O)O)NC(=O)[C@H](CO)NC(=O)[C@@H]1CCCN1C(=O)[C@@H](N)CC(=O)O)C(=O)N[C@@H](CC(=O)O)C(=O)O", "experiment": "as §1", "summary_of_the_method": "as §2"}, "[5]": {"substrate": "CC[C@H](C)[C@H](NC(=O)[C@@H]1CCCN1C(=O)[C@H](CO)NC(=O)[C@H](CCCCN)NC(=O)[C@H](Cc1ccc(O)cc1)NC(=O)[C@H]1CCCN1C(=O)[C@@H](NC(=O)[C@@H]1CCCN1C(=O)[C@H](CC(N)=O)NC(=O)[C@H](CCC(=O)O)NC(=O)[C@@H](N)CCC(N)=O)[C@@H](C)CC)C(=O)N[C@@H](CC(N)=O)C(=O)O", "experiment": "as §1", "summary_of_the_method": "as §2"}, "[6]": {"substrate": "CC[C@H](C)[C@H](NC(=O)[C@H](CC(=O)O)NC(=O)[C@H](CCC(=O)O)NC(=O)[C@H](CCC(=O)O)NC(=O)[C@@H](N)CCC(=O)O)C(=O)N1CCC[C@@H]1C(=O)N[C@@H](Cc1ccc(O)cc1)C(=O)N[C@@H](CCC(=O)O)C(=O)N[C@H](C(=O)N[C@@H](CC(C)C)C(=O)N1CCC[C@H]1C(=O)N[C@@H](CC(=O)O)C(=O)O)C(C)C", "experiment": "as §1", "summary_of_the_method": "as §2"}, "[7]": {"substrate": "C[C@@H](O)[C@H](NC(=O)[C@@H](N)CO)C(=O)N[C@@H](CCC(=O)O)C(=O)N1CCC[C@H]1C(=O)N[C@@H](CCC(N)=O)C(=O)N1CCC[C@@H]1C(=O)N[C@@H](Cc1ccc(O)cc1)C(=O)N[C@@H](CCC(N)=O)C(=O)N1CCC[C@H]1C(=O)NCC(=O)N[C@@H](CCC(=O)O)C(=O)N[C@@H](CC(N)=O)C(=O)O", "experiment": "as §1", "summary_of_the_method": "as §2"}, "[8]": {"substrate": "NCCCC[C@H](NC(=O)[C@H](CCCCN)NC(=O)[C@@H]1CCCN1C(=O)[C@H](Cc1ccc(O)cc1)NC(=O)[C@H]1CCCN1C(=O)[C@H](CCCCN)NC(=O)[C@H](CCCCN)NC(=O)[C@H](CCCCN)NC(=O)[C@@H](N)CCCCN)C(=O)O", "experiment": "as §1", "summary_of_the_method": "as §2"}, "[9]": {"substrate": "NCCCC[C@H](NC(=O)[C@H](CCCCN)NC(=O)[C@@H]1CCCN1C(=O)[C@H](Cc1ccc(O)cc1)NC(=O)[C@H]1CCCN1C(=O)[C@H](CCCCN)NC(=O)[C@H](CCCCN)NC(=O)[C@H](CCCCN)NC(=O)[C@@H](N)CCCCN)C(=O)O", "experiment": "Ratio of Kcat to Km for recombinant human N-terminal His-tagged PTP1B (1 to 321 residues) expressed in Escherichia coli BL21(DE3) cells"}, "[10]": {"substrate": "CC(C)[C@H](NC(=O)[C@@H](CCCCN)NC(=O)[C@@H](Cc1ccc(O)cc1)NC(=O)[C@H]1CCCN1C(=O)[C@H](Cc1ccc(O)cc1)NC(=O)[C@H]1CCCN1C(=O)[C@H](CCC(=O)O)NC(=O)[C@H](N)CCCCN)C(=O)N[C@H](CCCCN)C(=O)O", "experiment": "Substrate activity at PTP1B (unknown origin)", "settings": "Homo sapiens; call rule not given here", "summary_of_the_method": "as §2"}}}
{"protein": "Tyrosine-protein phosphatase non-receptor type 1 (Homo sapiens), P18031 (protein) MEMEKEFEQIDKSGSWAAIYQDIRHEASDFPCRVAKLPKNKNRNRYRDVSPFDHSRIKLHQEDNDYINASLIKMEEAQRSYILTQGPLPNTCGHFWEMVWEQKSRGVVMLNRVMEKGSLKCAQYWPQKEEKEMIFEDTNLKLTLISEDIKSYYTVRQLELENLTTQETREILHFHYTTWPDFGVPESPASFLNFLFKVRESGSLSPEHGPVVVHCSAGIGRSGTFCLADTCLLLMDKRKDPSSVDIKKVLLEMRKFRMGLIQTADQLRFSYLAVIEGAKFIMGDSSVQDQWKELSHEDLEPPPEHIPPPPRPPKRILEPHNGKCREFFPNHQWVKEETQEDKDCPIKEEKGSPLNAAPYGIESMSQDTEVRSRVVGGSLRGAQAASPAKGEPSLPEKDEDHALSYWKPFLVNMCVATVLTAGAYLCYRFLFNSNT", "values": [{"measurement": "Km", "setting": "[1]", "result": "> 300", "unit": "µM"}, {"measurement": "Km", "setting": "[2]", "result": 17.1, "unit": "µM"}, {"measurement": "Km", "setting": "[3]", "result": 20.1, "unit": "µM"}, {"measurement": "Km", "setting": "[4]", "result": 28.5, "unit": "µM"}, {"measurement": "Km", "setting": "[5]", "result": 21.7, "unit": "µM"}, {"measurement": "Km", "setting": "[6]", "result": 14.7, "unit": "µM"}, {"measurement": "Km", "setting": "[7]", "result": 29.1, "unit": "µM"}, {"measurement": "Km", "setting": "[8]", "result": "Not Active"}, {"measurement": "kcat/Km", "setting": "[9]", "result": "Not Active"}, {"measurement": "Km", "setting": "[10]", "result": 12.7, "unit": "µM"}]}
